Source: ChEMBL document CHEMBL1671716, “Antimicrobial susceptibility patterns for recent clinical isolates of anaerobic bacteria in South Korea” (2010)
In brackets after ≈: the same amount, converted by molar mass.

Assays:
Format in all cases: functional
[1] = system: Bacteroides ovatus; test: Antimicrobial activity against Bacteroides ovatus assessed as percent susceptible isolates after 48 hrs by agar dilution method
[2] = system: Peptoniphilus asaccharolyticus; test: Antimicrobial activity against Peptoniphilus asaccharolyticus after 48 hrs by agar dilution method
How it was run: (§1)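 CLSI agar dilution (M11-A7); inoculum 10^5 CFU applied by replicator; plates incubated anaerobically 48 h at 37°C. For piperacillin-tazobactam, tazobactam held constant at 4 μg/ml.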

[3] = system: Fusobacterium mortiferum; test: Antimicrobial activity against Fusobacterium mortiferum after 48 hrs by agar dilution method; how it was run: as §1
[4] = system: Peptoniphilus asaccharolyticus; test: Antimicrobial activity against Peptoniphilus asaccharolyticus assessed as percent resistant isolates after 48 hrs by agar dilution method
How it was run: (§2)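 CLSI agar dilution on recent Korean clinical anaerobe isolates. Inoculum 10^5 CFU per spot by replicator. Plates incubated in an anaerobic chamber at 37°C for 48 h. For piperacillin plus tazobactam, tazobactam was held constant at 4 μg/ml. Resistance and susceptibility rates derived from MICs.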

[5] = system: Clostridioides difficile; test: Antimicrobial activity against Clostridium difficile after 48 hrs by agar dilution method
[6] = system: Eggerthella lenta; test: Antimicrobial activity against Eubacterium lentum after 48 hrs by agar dilution method; how it was run: as §1
[7] = system: Actinomyces naeslundii; test: Antimicrobial activity against Actinomyces naeslundii assessed as percent susceptible isolates after 48 hrs by agar dilution method
[8] = system: Bacteroides thetaiotaomicron; test: Antimicrobial activity against Bacteroides thetaiotaomicron after 48 hrs by agar dilution method
How it was run: (§3)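 MICs on clinical anaerobe isolates by the CLSI agar dilution method. Inoculum of 10^5 CFU applied with a Steers replicator. Plates incubated 48 h at 37°C in an anaerobic chamber.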

[9] = system: Eggerthella lenta; test: Antimicrobial activity against Eubacterium lentum assessed as percent resistant isolates after 48 hrs by agar dilution method; how it was run: as §2
[10] = system: Prevotella bivia; test: Antimicrobial activity against Prevotella bivia assessed as percent susceptible isolates after 48 hrs by agar dilution method; how it was run: as §1
[11] = system: Prevotella buccae; test: Antimicrobial activity against Prevotella buccae after 48 hrs by agar dilution method; settings: Segatella buccae; how it was run: as §1
[12] = system: Prevotella intermedia; test: Antimicrobial activity against Prevotella intermedia assessed as percent susceptible isolates after 48 hrs by agar dilution method; how it was run: as §1
[13] = system: Bacteroides thetaiotaomicron; test: Antimicrobial activity against Bacteroides thetaiotaomicron assessed as percent susceptible isolates after 48 hrs by agar dilution method
[14] = system: Fusobacterium varium; test: Antimicrobial activity against Fusobacterium varium after 48 hrs by agar dilution method; how it was run: as §1
[15] = system: Prevotella bivia; test: Antimicrobial activity against Prevotella bivia assessed as percent resistant isolates after 48 hrs by agar dilution method; how it was run: as §2
[16] = system: Schaalia odontolytica; test: Antimicrobial activity against Actinomyces odontolyticus assessed as percent susceptible isolates after 48 hrs by agar dilution method
[17] = system: Hoylesella oralis; test: Antimicrobial activity against Prevotella oralis after 48 hrs by agar dilution method; how it was run: as §1
[18] = system: Bacteroides thetaiotaomicron; test: Antimicrobial activity against Bacteroides thetaiotaomicron assessed as percent resistant isolates after 48 hrs by agar dilution method; how it was run: as §2
[19] = system: Clostridium perfringens; test: Antimicrobial activity against Clostridium perfringens assessed as percent susceptible isolates after 48 hrs by agar dilution method
[20] = system: Schaalia meyeri; test: Antimicrobial activity against Actinomyces meyeri assessed as percent susceptible isolates after 48 hrs by agar dilution method
[21] = system: Eubacterium sp.; test: Antimicrobial activity against Eubacterium sp. after 48 hrs by agar dilution method; how it was run: as §1
[22] = system: Eggerthella lenta; test: Antimicrobial activity against Eubacterium lentum assessed as percent susceptible isolates after 48 hrs by agar dilution method; how it was run: as §1
[23] = system: Porphyromonas asaccharolytica; test: Antimicrobial activity against Porphyromonas asaccharolytica after 48 hrs by agar dilution method; how it was run: as §1
[24] = system: Clostridium perfringens; test: Antimicrobial activity against Clostridium perfringens after 48 hrs by agar dilution method
[25] = system: Schaalia meyeri; test: Antimicrobial activity against Actinomyces meyeri assessed as percent resistant isolates after 48 hrs by agar dilution method; how it was run: as §2
[26] = system: Bacteroides ovatus; test: Antimicrobial activity against Bacteroides ovatus after 48 hrs by agar dilution method; how it was run: as §3
[27] = system: Parvimonas micra; test: Antimicrobial activity against Peptostreptococcus micros assessed as percent susceptible isolates after 48 hrs by agar dilution method; how it was run: as §2
[28] = system: Bacteroides fragilis; test: Antimicrobial activity against Bacteroides fragilis assessed as percent resistant isolates after 48 hrs by agar dilution method; how it was run: as §2
[29] = system: Actinomyces israelii; test: Antimicrobial activity against Actinomyces israelii assessed as percent susceptible isolates after 48 hrs by agar dilution method

Row | SMILES | Activity [1] [%] | MIC50 [2] [µg/mL] | MIC90 [2] [µg/mL] | Activity [4] [%] | MIC50 [6] [µg/mL] | MIC90 [6] [µg/mL] | Activity [7] [%] | Activity [10] [%] | Activity [12] [%] | Activity [13] [%] | Activity [16] [%] | MIC50 [17] [µg/mL] | MIC90 [17] [µg/mL] | Activity [18] [%] | Activity [20] [%] | MIC50 [21] [µg/mL] | MIC90 [21] [µg/mL] | Activity [22] [%] | MIC50 [26] [µg/mL] | MIC90 [26] [µg/mL] | further results
1 | CO[C@@]1(NC(=O)C2SC(=C(C(N)=O)C(=O)O)S2)C(=O)N2C(C(=O)O)=C(CSc3nnnn3C)CS[C@@H]21 (stereo not given in full) [CEFOTETAN] | 89 | 0.25 (≈ 0.434 µM) | 1 (≈ 1.74 µM) | 0 | 4 (≈ 6.95 µM) | 64 (≈ 111 µM) | 85 | 72 | 100 | 89 | 85 | 4 (≈ 6.95 µM) | 64 (≈ 111 µM) | 86 | 85 | 4 (≈ 6.95 µM) | 64 (≈ 111 µM) | 85 | > 128 | > 128 | MIC [3]: 0.06 µg/mL (≈ 0.104 µM); MIC [5]: 8 µg/mL (≈ 13.9 µM); MIC50 [5]: 8 µg/mL (≈ 13.9 µM); MIC90 [5]: 128 µg/mL (≈ 222 µM); MIC50 [8]: > 128 µg/mL; MIC90 [8]: > 128 µg/mL; Activity [9]: 15%; MIC50 [11]: 4 µg/mL (≈ 6.95 µM); MIC90 [11]: 64 µg/mL (≈ 111 µM); MIC [14]: 0.06 µg/mL (≈ 0.104 µM); Activity [15]: 17%; Activity [19]: 100%; MIC [23]: 0.06 µg/mL (≈ 0.104 µM); MIC50 [24]: 0.25 µg/mL (≈ 0.434 µM); MIC90 [24]: 1 µg/mL (≈ 1.74 µM); Activity [25]: 15%; Activity [27]: 31%; Activity [28]: 14%; Activity [29]: 85%
2 | CO[C@@]1(NC(=O)Cc2cccs2)C(=O)N2C(C(=O)O)=C(COC(N)=O)CS[C@@H]21 [CEFOXITIN] | 25 | ≤ 0.06 | 0.5 (≈ 1.17 µM) | 0 | 2 (≈ 4.68 µM) | 16 (≈ 37.4 µM) | 92 | 89 | 100 | 25 | 92 | 1 (≈ 2.34 µM) | 32 (≈ 74.9 µM) | 7 | 92 | 2 (≈ 4.68 µM) | 16 (≈ 37.4 µM) | 92 | 32 (≈ 74.9 µM) | 32 (≈ 74.9 µM) | MIC [3]: 0.06 µg/mL (≈ 0.14 µM); MIC [5]: 64 µg/mL (≈ 150 µM); MIC50 [5]: 64 µg/mL (≈ 150 µM); MIC90 [5]: > 128 µg/mL; MIC50 [8]: 32 µg/mL (≈ 74.9 µM); MIC90 [8]: 32 µg/mL (≈ 74.9 µM); Activity [9]: 0%; MIC50 [11]: 1 µg/mL (≈ 2.34 µM); MIC90 [11]: 32 µg/mL (≈ 74.9 µM); MIC [14]: 0.06 µg/mL (≈ 0.14 µM); Activity [15]: 0%; Activity [19]: 100%; MIC [23]: 0.06 µg/mL (≈ 0.14 µM); MIC50 [24]: 1 µg/mL (≈ 2.34 µM); MIC90 [24]: 2 µg/mL (≈ 4.68 µM); Activity [25]: 0%; Activity [27]: 0%; Activity [28]: 5%; Activity [29]: 92%
3 | CCC[C@@H]1C[C@@H](C(=O)N[C@@H]([C@H]2O[C@H](SC)[C@H](O)[C@@H](O)[C@H]2O)[C@H](C)Cl)N(C)C1 [CLINDAMYCIN] | 16 | 0.125 (≈ 0.294 µM) | 32 (≈ 75.3 µM) | 33 | 0.06 (≈ 0.141 µM) | > 128 | 85 | 50 | 100 | 16 | 85 | ≤ 0.06 | 128 (≈ 301 µM) | 68 | 85 | 0.06 (≈ 0.141 µM) | > 128 | 85 | > 128 | > 128 | MIC [3]: 0.06 µg/mL (≈ 0.141 µM); MIC50 [5]: 64 µg/mL (≈ 151 µM); MIC90 [5]: 128 µg/mL (≈ 301 µM); MIC [6]: 0.06 µg/mL (≈ 0.141 µM); MIC50 [8]: > 128 µg/mL; MIC90 [8]: > 128 µg/mL; Activity [9]: 15%; MIC50 [11]: ≤ 0.06 µg/mL; MIC90 [11]: 128 µg/mL (≈ 301 µM); MIC [14]: 0.06 µg/mL (≈ 0.141 µM); Activity [19]: 80%; MIC [21]: 0.06 µg/mL (≈ 0.141 µM); MIC [23]: 0.06 µg/mL (≈ 0.141 µM); MIC50 [24]: 2 µg/mL (≈ 4.71 µM); MIC90 [24]: 4 µg/mL (≈ 9.41 µM); Activity [25]: 15%; Activity [27]: 23%; Activity [28]: 33%; Activity [29]: 85%
4 | Cc1ncc([N+](=O)[O-])n1CCO [METRONIDAZOLE] | 100 | 1 (≈ 5.84 µM) | 1 (≈ 5.84 µM) | 0 | 16 (≈ 93.5 µM) | > 128 | 46 | 100 | 100 | 100 | 46 | 4 (≈ 23.4 µM) | 8 (≈ 46.7 µM) | 0 | 46 | 16 (≈ 93.5 µM) | > 128 | 46 | 2 (≈ 11.7 µM) | 2 (≈ 11.7 µM) | MIC [3]: 0.13 µg/mL (≈ 0.76 µM); MIC50 [5]: 1 µg/mL (≈ 5.84 µM); MIC90 [5]: 1 µg/mL (≈ 5.84 µM); MIC50 [8]: 2 µg/mL (≈ 11.7 µM); MIC90 [8]: 2 µg/mL (≈ 11.7 µM); MIC50 [11]: 4 µg/mL (≈ 23.4 µM); MIC90 [11]: 8 µg/mL (≈ 46.7 µM); MIC [14]: 0.13 µg/mL (≈ 0.76 µM); Activity [15]: 0%; Activity [19]: 100%; MIC [23]: 0.13 µg/mL (≈ 0.76 µM); MIC [24]: 0.02 µg/mL (≈ 0.117 µM); MIC50 [24]: 0.03 µg/mL (≈ 0.175 µM); MIC90 [24]: 0.06 µg/mL (≈ 0.351 µM); Activity [27]: 0%; Activity [28]: 0%; Activity [29]: 46%
5 | COc1c(N2C[C@@H]3CCCN[C@@H]3C2)c(F)cc2c(=O)c(C(=O)O)cn(C3CC3)c12 [MOXIFLOXACIN] | 72 | 0.25 (≈ 0.623 µM) | 2 (≈ 4.98 µM) | 0 | 1 (≈ 2.49 µM) | 2 (≈ 4.98 µM) | 92 | 56 | 100 | 72 | 92 | 2 (≈ 4.98 µM) | 8 (≈ 19.9 µM) | 18 | 92 | 1 (≈ 2.49 µM) | 2 (≈ 4.98 µM) | 92 | 2 (≈ 4.98 µM) | 16 (≈ 39.9 µM) | Activity [9]: 0%; Activity [15]: 11%; Activity [25]: 0%; Activity [27]: 8%; Activity [28]: 11%; Activity [29]: 92%
